Experimental data as given in ChEMBL document CHEMBL5032506, “Identification of Transthyretin Tetramer Kinetic Stabilizers That Are Capable of Inhibiting the Retinol-Dependent Retinol Binding Protein 4-Transthyretin Interaction: Potential Novel Therapeutics for Macular Degeneration, Transthyretin Amyloidosis, and Their Common Age-Related Comorbidities” (J Med Chem, 2021).
The source made the active and inactive calls. No cut-off for these calls is given here.

Key:
[1] = target: CYP2D6 (Homo sapiens, UniProt P10635); assay: Inhibition of CYP2D6 (unknown origin) at 10 uM relative to control; assay type: ADME
Chain of CYP2D6 (P10635 whole entry): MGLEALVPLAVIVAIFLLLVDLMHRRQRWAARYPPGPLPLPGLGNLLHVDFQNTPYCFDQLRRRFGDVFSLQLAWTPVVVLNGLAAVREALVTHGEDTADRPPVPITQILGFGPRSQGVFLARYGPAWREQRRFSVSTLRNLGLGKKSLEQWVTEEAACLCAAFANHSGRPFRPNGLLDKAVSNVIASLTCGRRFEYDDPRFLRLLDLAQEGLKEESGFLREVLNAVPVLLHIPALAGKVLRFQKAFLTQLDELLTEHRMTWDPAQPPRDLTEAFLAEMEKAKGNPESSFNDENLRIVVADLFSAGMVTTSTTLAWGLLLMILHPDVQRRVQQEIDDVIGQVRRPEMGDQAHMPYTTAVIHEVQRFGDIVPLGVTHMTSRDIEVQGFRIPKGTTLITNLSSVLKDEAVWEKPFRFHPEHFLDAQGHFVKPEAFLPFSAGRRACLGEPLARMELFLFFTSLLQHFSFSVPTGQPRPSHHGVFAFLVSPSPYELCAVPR

[2] = target: CYP3A4 (Homo sapiens, UniProt P08684); assay: (§1) Inhibition of CYP3A4 (unknown origin) at 10 uM relative to control; assay type: ADME
Chain of CYP3A4 (P08684 whole entry): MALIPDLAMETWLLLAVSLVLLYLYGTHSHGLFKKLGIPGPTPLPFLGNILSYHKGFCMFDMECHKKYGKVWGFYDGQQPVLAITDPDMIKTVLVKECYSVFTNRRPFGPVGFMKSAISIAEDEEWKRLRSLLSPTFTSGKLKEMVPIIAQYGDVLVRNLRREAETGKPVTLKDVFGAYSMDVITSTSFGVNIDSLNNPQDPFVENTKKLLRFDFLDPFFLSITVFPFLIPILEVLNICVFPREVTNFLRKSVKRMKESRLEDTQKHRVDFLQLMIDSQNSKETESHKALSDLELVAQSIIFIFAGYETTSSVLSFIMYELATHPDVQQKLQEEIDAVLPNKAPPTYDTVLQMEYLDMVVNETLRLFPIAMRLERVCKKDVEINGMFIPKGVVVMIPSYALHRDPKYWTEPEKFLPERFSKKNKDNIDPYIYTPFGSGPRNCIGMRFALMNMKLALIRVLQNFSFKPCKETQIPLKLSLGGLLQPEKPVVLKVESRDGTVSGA

[3] = Solubility of the compound at pH 7.4 in PBS; assay type: physicochemical
Outline: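 Kinetic solubility in PBS, pH 7.4. Values above 200 μM are capped at the top assay concentration, 200 μM.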

[4] = target: CYP2C9 (Homo sapiens, UniProt P11712); assay: Inhibition of CYP2C9 (unknown origin) at 10 uM relative to control; assay type: ADME
Chain of CYP2C9 (P11712 whole entry): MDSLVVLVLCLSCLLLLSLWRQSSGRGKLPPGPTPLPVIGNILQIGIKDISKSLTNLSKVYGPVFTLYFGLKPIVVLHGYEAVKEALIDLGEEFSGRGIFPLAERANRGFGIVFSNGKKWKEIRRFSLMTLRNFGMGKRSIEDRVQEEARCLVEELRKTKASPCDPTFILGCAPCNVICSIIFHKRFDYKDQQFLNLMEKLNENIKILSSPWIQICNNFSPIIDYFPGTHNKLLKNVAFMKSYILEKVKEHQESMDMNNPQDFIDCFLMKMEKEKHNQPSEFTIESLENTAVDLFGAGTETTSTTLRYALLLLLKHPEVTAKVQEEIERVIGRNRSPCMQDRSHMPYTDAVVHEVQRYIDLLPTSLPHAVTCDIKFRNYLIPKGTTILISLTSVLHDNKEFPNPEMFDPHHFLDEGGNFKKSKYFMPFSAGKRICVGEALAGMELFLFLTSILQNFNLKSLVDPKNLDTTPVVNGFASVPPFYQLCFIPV

[5] = target: CYP2C19 (Homo sapiens, UniProt P33261); assay: (§2) Inhibition of CYP2C19 (unknown origin) at 10 uM relative to control; assay type: ADME
Chain of CYP2C19 (P33261 whole entry): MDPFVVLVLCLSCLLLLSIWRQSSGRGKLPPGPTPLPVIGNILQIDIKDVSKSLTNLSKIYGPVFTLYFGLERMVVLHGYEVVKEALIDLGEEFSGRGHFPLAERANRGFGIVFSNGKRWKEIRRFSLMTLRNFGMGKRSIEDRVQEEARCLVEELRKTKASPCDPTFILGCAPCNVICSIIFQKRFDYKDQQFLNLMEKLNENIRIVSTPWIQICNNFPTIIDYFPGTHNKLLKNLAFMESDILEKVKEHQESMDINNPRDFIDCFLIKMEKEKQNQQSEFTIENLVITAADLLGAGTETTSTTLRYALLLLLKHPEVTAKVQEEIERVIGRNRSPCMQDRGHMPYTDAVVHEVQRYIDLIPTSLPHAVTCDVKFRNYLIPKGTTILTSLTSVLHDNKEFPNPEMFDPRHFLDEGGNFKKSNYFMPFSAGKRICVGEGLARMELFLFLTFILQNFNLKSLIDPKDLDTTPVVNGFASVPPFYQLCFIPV

[6] = target: Retinol-binding protein 4 (Homo sapiens, UniProt P02753); assay: Displacement of [3H]-all trans retinol from human urine biotinylated RBP4 incubated for 16 hrs measured by Scintillation Proximity Assay
[7] = target: T1, Transthyretin (Homo sapiens, UniProt P02766); assay: Binding affinity to human plasma TTR tetramer assessed as displacement of diclofenac-coupled FITC by fluorescence polarization assay; assay type: cell-free
[8] = test system: Mus musculus; assay: Reduction in serum RBP4 level in mouse measured at 25 mg/kg, po after 2 hrs
[9] = test system: Mus musculus; assay: Effect of TTR level in po dosed mouse serum; assay type: functional, organism-based
[10] = test system: Mus musculus; assay: Reduction in serum RBP4 level in mouse measured at 25 mg/kg, po after 1 hr
[11] = target: T1, Transthyretin; assay: Stabilization of human plasma TTR assessed as increase in dimer band intensity at 50 uM measured after 72 hrs by Western blotting analysis; assay type: cell-free
[12] = target: T1, Transthyretin; assay: Stabilization of human plasma TTR assessed as supression of low pH mediated TTR aggregate formation at 50 uM using pH 4 buffer; assay type: cell-free
[13] = target: T1, Transthyretin; assay: Stabilization of human plasma TTR assessed as supression of low pH mediated TTR aggregate formation at 50 uM using pH 4.0 buffer
[14] = target: T1, Transthyretin; assay: Stabilization of human plasma TTR assessed as inhibition of formation of high molecular weight forms of TTR with acetate buffer at pH 4 by measured at 50 uM after 72 hrs by acid-induced aggregation assay; assay type: cell-free
[15] = test system: Mus musculus; assay: Reduction in serum RBP4 level in mouse measured at 25 mg/kg, po after 6 hrs; assay type: functional
Outline: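 Balb/c mice given a single oral dose, 25 mg/kg, in 0.9% NaCl/2% Tween 80, with a vehicle group. […] Three to eight mice per group; mean ± SD.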

[16] = target: Cytochrome P450 3A4 (Homo sapiens, UniProt P08684); assay: as §1; assay type: ADME; conditions: 10 µM
Chain of Cytochrome P450 3A4 (P08684 whole entry): as the sequence (P08684 whole entry) above

[17] = Plasma protein binding in rat; assay type: ADME, cell-free
[18] = target: Cytochrome P450 2C19 (Homo sapiens, UniProt P33261); assay: as §2; assay type: ADME; conditions: 10 µM
Chain of Cytochrome P450 2C19 (P33261 whole entry): as the sequence (P33261 whole entry) above

[19] = Disruption of retional-induced bacterially expressed MBP-tagged RBP4-TTR (unknown origin) protein-protein interaction measured by d2 dye based HTFR assay; design: species or system Homo sapiens
[20] = Plasma protein binding in human; assay type: ADME, cell-free
[21] = Microsomal stability in human liver microsomes assessed as intrinsic clearance; assay type: ADME, Microsome
[22] = Microsomal stability in human liver microsomes assessed as parent compound remaining measured after 30 min; assay type: ADME, Microsome; conditions: 0.5 h
[23] = Microsomal stability in rat liver microsomes assessed as parent compound remaining measured after 30 min; assay type: ADME, Microsome; conditions: 0.5 h
[24] = Cmax in male CD-1 mouse at 5 mg/kg, po; assay type: ADME, organism-based; design: route oral, dose 5 mg/kg; conditions: in vivo
Outline: (§3)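 Groups of three drug-naive adult male CD-1 mice; IV dose 2 mg/kg in 3% dimethylacetamide/45% PEG300/12% ethanol/40% sterile water; PO dose 5 mg/kg in 2% Tween 80 in 0.9% saline. Compound measured in blood; AUC_last to last quantifiable time point, AUC_INF extrapolated to infinity; Cmax is maximum observed blood concentration. Mean (SD).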

[25] = Volume of distribution at steady state in male CD-1 mouse at 2 mg/kg, iv; assay type: ADME, organism-based; conditions: in vivo, read-out: Vdss
Outline: (§4)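 Adult male CD-1 mice, drug naïve, three per group; single 2 mg/kg IV bolus in 3% dimethylacetamide/45% PEG300/12% ethanol/40% sterile water. Compound measured in blood over time. CL is total body clearance, t1/2 is the terminal elimination phase half-life, Vss is volume of distribution at steady state. Reported as mean (SD).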

[26] = target: T2, Peroxisome proliferator-activated receptor gamma (Homo sapiens, UniProt P37231); assay: Activity at PPARgamma (unknown origin)
T2 sequence (P37231 whole entry): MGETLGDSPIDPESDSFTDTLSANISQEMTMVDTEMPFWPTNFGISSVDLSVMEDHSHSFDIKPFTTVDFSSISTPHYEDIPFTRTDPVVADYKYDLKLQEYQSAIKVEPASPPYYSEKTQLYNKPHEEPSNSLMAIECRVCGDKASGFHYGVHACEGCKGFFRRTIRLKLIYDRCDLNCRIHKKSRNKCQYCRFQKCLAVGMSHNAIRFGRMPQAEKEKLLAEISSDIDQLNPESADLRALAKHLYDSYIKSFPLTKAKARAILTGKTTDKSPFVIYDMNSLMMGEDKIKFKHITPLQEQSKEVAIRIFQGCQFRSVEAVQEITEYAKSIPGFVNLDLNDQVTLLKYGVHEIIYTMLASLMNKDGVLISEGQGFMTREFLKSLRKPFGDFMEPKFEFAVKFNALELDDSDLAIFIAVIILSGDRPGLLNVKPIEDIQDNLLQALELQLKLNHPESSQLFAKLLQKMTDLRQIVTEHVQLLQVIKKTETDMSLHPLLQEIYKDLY

[27] = AUC (infinity) in male CD-1 mouse at 5 mg/kg, po; assay type: ADME, organism-based; design: time infinity, route oral, dose 5 mg/kg; conditions: in vivo; outline: as §3
[28] = in vivo; conditions: male, CD-1, mouse, iv, 2 mg/kg
[29] = Clearance in male CD-1 mouse at 2 mg/kg, iv; assay type: ADME, organism-based; conditions: in vivo; outline: as §4
[30] = target: Voltage-gated inwardly rectifying potassium channel KCNH2 (Homo sapiens, UniProt Q12809); assay: Inhibition of human ERG
Chain of Voltage-gated inwardly rectifying potassium channel KCNH2 (Q12809 whole entry): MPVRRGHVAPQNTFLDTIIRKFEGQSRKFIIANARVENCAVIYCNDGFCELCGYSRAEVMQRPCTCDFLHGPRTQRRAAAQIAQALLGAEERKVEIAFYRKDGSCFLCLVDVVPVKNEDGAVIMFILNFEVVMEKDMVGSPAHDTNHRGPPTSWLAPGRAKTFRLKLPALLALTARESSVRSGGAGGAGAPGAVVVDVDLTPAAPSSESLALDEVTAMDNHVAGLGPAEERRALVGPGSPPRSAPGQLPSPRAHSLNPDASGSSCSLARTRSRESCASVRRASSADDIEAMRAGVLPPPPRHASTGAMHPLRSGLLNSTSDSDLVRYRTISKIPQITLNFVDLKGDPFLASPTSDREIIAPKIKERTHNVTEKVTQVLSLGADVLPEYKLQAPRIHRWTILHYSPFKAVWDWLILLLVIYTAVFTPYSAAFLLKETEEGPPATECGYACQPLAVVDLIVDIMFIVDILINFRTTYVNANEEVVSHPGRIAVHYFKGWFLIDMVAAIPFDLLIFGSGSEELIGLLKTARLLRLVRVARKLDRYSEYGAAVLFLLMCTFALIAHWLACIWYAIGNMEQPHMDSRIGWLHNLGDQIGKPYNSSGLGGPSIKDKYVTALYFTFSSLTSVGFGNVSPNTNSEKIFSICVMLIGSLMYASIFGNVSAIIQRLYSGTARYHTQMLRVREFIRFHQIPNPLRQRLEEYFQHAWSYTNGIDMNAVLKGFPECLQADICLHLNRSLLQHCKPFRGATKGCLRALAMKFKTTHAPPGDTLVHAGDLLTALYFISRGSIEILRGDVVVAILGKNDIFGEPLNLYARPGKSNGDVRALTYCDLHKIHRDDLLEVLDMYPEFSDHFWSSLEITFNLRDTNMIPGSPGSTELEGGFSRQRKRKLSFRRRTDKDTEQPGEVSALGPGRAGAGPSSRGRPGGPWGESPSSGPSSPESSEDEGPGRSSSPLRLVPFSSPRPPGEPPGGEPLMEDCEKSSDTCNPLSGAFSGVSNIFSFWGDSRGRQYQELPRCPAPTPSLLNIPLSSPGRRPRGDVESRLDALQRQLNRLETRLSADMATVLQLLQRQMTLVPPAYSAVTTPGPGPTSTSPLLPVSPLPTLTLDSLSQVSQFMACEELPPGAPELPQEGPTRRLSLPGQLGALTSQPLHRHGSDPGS

[31] = Half life in male CD-1 mouse at 5mg/kg, po; assay type: ADME, organism-based; conditions: in vivo
Outline: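 Adult male CD-1 mice, drug naïve, three per group; single 5 mg/kg oral dose in 2% Tween 80 in 0.9% saline. Blood compound levels followed over time; apparent terminal-phase half-life reported as mean (SD).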

[32] = test system: Mus musculus; assay: Reduction in serum RBP4 level in mouse measured at 25 mg/kg, po administered as single dose measured after 2 hrs; assay type: functional
[33] = AUClast in male CD-1 mouse at 5 mg/kg, po; assay type: ADME, organism-based; design: time 0 - last, route oral, dose 5 mg/kg; conditions: in vivo; outline: as §3
[34] = AUC in male CD-1 mouse at 2 mg/kg, iv; assay type: ADME, organism-based; design: dose 2 mg/kg; conditions: in vivo; outline: as §3
[35] = Microsomal stability in mouse liver microsomes assessed as parent compound remaining measured after 30 min; assay type: ADME, Microsome; conditions: 0.5 h
[36] = Half life in male CD-1 mouse at 2 mg/kg, iv; assay type: ADME, organism-based; conditions: in vivo; outline: as §4
[37] = AUClast in male CD-1 mouse at 2 mg/kg, iv; assay type: ADME, organism-based; design: route intravenous, time 0 - last, dose 2 mg/kg; conditions: in vivo; outline: as §3

## Cc1ccc(C(=O)O)cc1N1CCN(c2c(C)n[nH]c2C)CC1
[1]
  inhibition at 10 µM: 7.34%
[2]
  inhibition at 10 µM: -5.2%
[3]
  solubility kinetic: ≥ 200 µM
[4]
  inhibition at 10 µM: 56.2%
[5]
  inhibition at 10 µM: 0.06%
[6]
  IC50: > 3 µM

## Cc1n[nH]c(C)c1N1C[C@H]2CN(c3cc(C(=O)O)ccc3F)C[C@H]2C1
[7]
  IC50: 2.82 µM
[6]
  IC50: > 3 µM

## Cc1n[nH]c(C)c1N1CCN(c2cc(C(=O)O)ccc2F)CC1 [listing 1 of 3 here]
[8]
  inhibition: Active
[9]
  Activity: inactive
[10]
  inhibition: Active
[11]
  Activity: Active
[12]
  Activity: Active
[13]
  Activity: Active
[14]
  Activity: Active

## Cc1n[nH]c(C)c1N1CCN(c2cc(C(=O)O)ccc2F)CC1 [listing 2 of 3 here]
[15]
  inhibition in vivo at 25 mg/kg: 81%

## Cc1n[nH]c(C)c1N1CCN(c2cc(C(=O)O)ccc2Cl)CC1
[1]
  inhibition at 10 µM: 10%
[16]
  inhibition (INH): 19.5%
[17]
  PPB: 89%
[3]
  solubility kinetic: ≥ 200 µM
[4]
  inhibition at 10 µM: 25.2%
[18]
  inhibition (INH): 1.85%
[6]
  IC50: > 3 µM

## Cc1n[nH]c(C)c1CCCOc1cc(C(=O)O)ccc1F [ACORAMIDIS]
[6]
  IC50: > 30 µM

## Cc1n[nH]c(C)c1N1CCN(c2cc(C(=O)O)ccc2I)CC1
[7]
  IC50: 0.19 µM
[19]
  IC50: 2.65 µM

## Cc1n[nH]c(C)c1N1CCN(c2cc(C(N)=O)ccc2F)CC1
[6]
  IC50: > 3 µM

## Cc1n[nH]c(C)c1N1CCN(c2cc(C(=O)O)ccc2C(F)(F)F)CC1
[20]
  PPB: 86%
[1]
  inhibition at 10 µM: 5.9%
[16]
  inhibition (INH): 14.8%
[3]
  solubility kinetic: ≥ 200 µM
[4]
  inhibition at 10 µM: 17.1%
[18]
  inhibition (INH): 2.3%
[6]
  IC50: > 3 µM

## Cc1n[nH]c(C)c1N1CCN(c2cccc(C(=O)O)c2F)CC1
[6]
  IC50: > 3 µM

## Cc1n[nH]c(C)c1N1CCN(c2cc(-c3nn[nH]n3)ccc2F)CC1
[21]
  CLH: 18.4 µL/min/mg
[1]
  inhibition at 10 µM: 0.8%
[16]
  inhibition (INH): 18.9%
[17]
  PPB: 94%
[3]
  solubility kinetic: ≥ 200 µM
[22]
  Stability: 71.4%
[4]
  inhibition at 10 µM: 26.3%
[5]
  inhibition at 10 µM: -4.8%
[6]
  IC50: > 3 µM

## O=C(O)c1ccc2nc(-c3cc(Cl)cc(Cl)c3)oc2c1
[11]
  Activity: Active
[14]
  Activity: Active
[6]
  IC50: > 30 µM

## O=C(O)c1ccc(F)c(N2CCN(c3ccccc3C(F)(F)F)CC2)c1
[7]
  IC50: 1.7 µM
[6]
  IC50: > 3 µM

## Cc1n[nH]c(C)c1N1CCN(c2ccc(F)c(C(=O)O)c2)CC1
[6]
  IC50: > 3 µM

## Cc1noc(C)c1N1CCN(c2cc(C(=O)O)ccc2F)CC1
[6]
  IC50: > 3 µM

## Cc1n[nH]c(C)c1N1CCN(c2cccc(C(=O)O)c2)CC1
[6]
  IC50: > 30 µM

## Cc1cc(F)c(N2CCN(c3c(C)n[nH]c3C)CC2)cc1C(=O)O
[20]
  PPB: 87%
[23]
  Stability: 105%
[1]
  inhibition at 10 µM: 9.2%
[16]
  inhibition (INH): 31.7%
[17]
  PPB: 93%
[3]
  solubility kinetic: ≥ 200 µM
[4]
  inhibition at 10 µM: 1.1%
[5]
  inhibition at 10 µM: -3%
[6]
  IC50: > 3 µM

## Cc1n[nH]c(C)c1N1CC2(CN(c3cc(C(=O)O)ccc3F)C2)C1
[7]
  IC50: > 30 µM
[6]
  IC50: > 3 µM

## Cc1n[nH]c(C)c1N1CCN(c2cc(C(=O)O)ccc2F)CC1 [listing 3 of 3 here]
[20]
  PPB: 83%
[24]
  Cmax: 1.56 µg/mL
[25]
  Vd: 2.18 L/kg
[26]
  EC50: > 30 µM
[1]
  inhibition at 10 µM: 8.1%
[27]
  AUC(0-inf): 16.1 µg·h/mL
[2]
  inhibition at 10 µM: -2.2%
[28]
  C0: 1.62 µg/mL
[29]
  clearance: 0.354 L/h/kg
[30]
  IC50: > 30 µM
[31]
  half-life: 5.38 h
[32]
  inhibition in vivo at 25 mg/kg: 66%
[33]
  AUC(0-t): 16 µg·h/mL
[34]
  AUC: 6.24 µg·h/mL
[35]
  Stability: 102%
[4]
  inhibition at 10 µM: 10.4%
[36]
  half-life: 5.08 h
[37]
  AUC(0-t): 6.21 µg·h/mL
[6]
  IC50: > 3 µM

## O=C(O)c1ccc(F)c(N2CCN(c3nn[nH]n3)CC2)c1
[7]
  IC50: > 30 µM
[6]
  IC50: > 3 µM

## Cc1n[nH]c(C)c1N1CCC2(CCN(c3cc(C(=O)O)ccc3F)C2)C1 (racemic)
[7]
  IC50: 1.08 µM
[6]
  IC50: > 3 µM

## Cc1n[nH]c(C)c1N1CCN(c2cc(F)cc(C(=O)O)c2)CC1
[6]
  IC50: > 3 µM
